TRPC4 act: activators of mouse TRPC4 channel, primary screen, Fluo4 calcium, HEK293 TRPC4beta/mu-opioid cells | 0.49% of 310,000 active | Short transient receptor potential channel 4 (Mus musculus), Q9QUQ5 | Fluo4 calcium fluorescence; hits give high values | B-score at 10 µM;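 active = B-score above 5 SD of library B-scores, and initial fluorescence ratio not above library mean plus 5 SD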;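 also: positive B-score marks a calcium rise read as TRPC4 activation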
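Material: TRPC4beta and mu-opioid receptor HEK293 stable cells | Incubation: 45 min room-temperature Fluo4 loading, 110 s read | Detection: Kinetic Fluo4 calcium fluorescence | Measure: Integrated baseline-normalised fluorescence ratio, converted to per-well B score | Benchmarks: Low control buffer alone, high control maximal DAMGO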
TRPC6 inh: mouse TRPC6 channel inhibitors, primary screen, cell-based, HEK293, membrane potential dye | ACh-evoked depolarization; hits give low values | B-score at 10 µM | 1.1% of 310,000 active | Short transient receptor potential channel 6 (Mus musculus), Q61143;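 active = B-score under library mean minus 3 SD, initial fluorescence not abnormally high, positive integrated signal ratio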;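 also: B-score derived from integrated fluorescence ratio over the kinetic read; more negative B-score means stronger inhibition of depolarization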
Target sequence (Q61143 whole entry, looked up): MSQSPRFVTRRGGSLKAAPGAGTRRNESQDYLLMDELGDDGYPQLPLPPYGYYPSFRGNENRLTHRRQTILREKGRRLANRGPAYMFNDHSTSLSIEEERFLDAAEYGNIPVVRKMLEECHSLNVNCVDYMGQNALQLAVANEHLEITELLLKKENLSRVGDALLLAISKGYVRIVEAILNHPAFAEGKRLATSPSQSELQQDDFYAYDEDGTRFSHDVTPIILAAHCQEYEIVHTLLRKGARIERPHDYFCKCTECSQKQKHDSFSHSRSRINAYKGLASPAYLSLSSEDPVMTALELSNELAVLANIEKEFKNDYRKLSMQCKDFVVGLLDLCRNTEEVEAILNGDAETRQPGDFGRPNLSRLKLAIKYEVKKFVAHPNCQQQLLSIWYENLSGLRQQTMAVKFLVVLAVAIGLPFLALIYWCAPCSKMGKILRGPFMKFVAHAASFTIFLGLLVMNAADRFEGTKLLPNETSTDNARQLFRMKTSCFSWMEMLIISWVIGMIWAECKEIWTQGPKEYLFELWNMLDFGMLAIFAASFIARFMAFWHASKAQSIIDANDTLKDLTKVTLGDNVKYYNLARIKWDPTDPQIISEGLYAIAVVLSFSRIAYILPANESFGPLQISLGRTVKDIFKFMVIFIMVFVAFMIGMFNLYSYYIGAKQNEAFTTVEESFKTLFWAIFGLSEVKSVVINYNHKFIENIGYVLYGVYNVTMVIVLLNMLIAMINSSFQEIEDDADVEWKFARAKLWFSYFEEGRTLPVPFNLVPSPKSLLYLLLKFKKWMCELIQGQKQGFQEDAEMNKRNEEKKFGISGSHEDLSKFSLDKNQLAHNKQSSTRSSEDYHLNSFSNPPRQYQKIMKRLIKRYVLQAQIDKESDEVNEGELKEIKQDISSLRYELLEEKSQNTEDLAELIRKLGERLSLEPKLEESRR
FID counter: compounds displacing fluorescent DNA intercalator, primary screen, artefact control for HCV NS3 helicase inhibitor project, biochemical, FID fluorescence; DNA fluorescent intercalator displacement; inhibition, % at 7.9 µM; 0.17% of 290,000 active; in the data active = inhibition above about 37%;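 also: higher means more ethidium bromide displaced from hairpin DNA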
TRPC4 block: inhibitors of mouse TRPC4 channel, primary screen, Fluo4 calcium, HEK293 TRPC4beta/mu-opioid cells; Short transient receptor potential channel 4 (Mus musculus), Q9QUQ5; DAMGO-evoked Fluo4 calcium flux; hits give low values; B-score at 10 µM; 0.39% of 300,000 active; AID 2247, 2010;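 active = B-score over 3 SD under the library average, no early fluorescence shift, positive overall ratio signal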
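material = TRPC4beta/mu-opioid receptor HEK293 cell line | probe or stimulus = sequential submaximal and maximal DAMGO stimulation | compound dosing = one concentration per compound | measured by = Fluo4 Ca2+ flux fluorescence | evaluation = integrated fluorescence ratio relative to baseline, converted to per-well B score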
TRPC6 act: mouse TRPC6 channel activators, primary screen, cell-based, HEK293, membrane potential dye; B-score at 10 µM; 0.13% of 310,000 active; HEK293-TRPC6 membrane potential dye fluorescence; hits give high values; AID 2550, 2010;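 active = B-score of the integrated fluorescence ratio above library mean plus 3 SD, and starting fluorescence ratio within library mean plus 5 SD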;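 also: higher score means more depolarization so channel activation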
TRPC4 potent: positive allosteric modulators of TRPC4, primary screen, cell-based, mouse TRPC4beta, HEK293 mu-opioid, Fluo-4 calcium. DAMGO EC20, Fluo-4 Ca2+ flux; hits give high values. Short transient receptor potential channel 4 (Mus musculus), Q9QUQ5. AID 2227, 2009. B-score at 10 µM. 0.42% of 310,000 active;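 active = B-score of calcium response area above 5 SD of library B-scores, with initial fluorescence ratio within 5 SD of library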
TRPC4 spec 2: second check of whether TRPC6 inhibitors also affect mouse TRPC4. AID 2776. inhibition, % at 10 µM. HEK293 TRPC4/MOR, membrane potential dye fluorescence; channel activated by saturating DAMGO dose. shares compounds with TRPC6 inh. 42% of 920 active;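 active = compounds whose fluorescence signal differed from control wells by over 3 SD, either direction, in both duplicate plates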
TRPC4 spec: mouse TRPC4 modulation by TRPC6 hits, confirmation, selectivity assay for TRPC6 inhibitor project, cell-based, HEK293 TRPC4/mu-opioid, membrane potential dye | activity change, negative = inhibition, % at 10 µM | 61% of 920 active | shares compounds with TRPC6 inh | AID 2777, 2010 | membrane potential fluorescence;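 active = rise or fall in signal beyond 3 SD of buffer-only wells in both replicate plates, either sign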;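 also: integrated kinetic ratio of fluorescence range over baseline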
HEK293 MPD ctr 2-1: nonspecific membrane potential effects, parental HEK293, confirmation, counter-screen for TRPC6 inhibitor project, cell-based, second counter screen. shares compounds with TRPC6 inh. parental HEK293 membrane potential dye fluorescence; maximal acetylcholine challenge after compound addition. signal change vs control, % at 10 µM. 31% of 920 active. AID 2779, 2010;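 active = membrane potential signal moving either way by over 3 SD of the maximum-effect control, in both duplicate plates, meaning non-specific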
HEK293 MPD ctr-1: membrane potential modulation in parental HEK293, confirmation, counter-screen for TRPC6 inhibitor project, cell-based. shares compounds with TRPC6 inh. parental HEK293 membrane potential dye fluorescence. membrane potential signal change, % at 10 µM. 60% of 920 active;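 active = membrane potential signal shifting up or down by more than 3 SD of buffer-only wells, on both duplicate plates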
HEK293 MPD ctr-2: parental HEK293 membrane potential modulation, confirmation, counter-screen for TRPC6 modulator project, cell-based; shares compounds with TRPC6 inh; membrane potential dye fluorescence; membrane potential signal change, % at 10 µM; 51% of 2,400 active; AID 488924, 2010;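 active = membrane potential signal moves up or down beyond 5 SD from buffer-only wells, on both duplicate plates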
HEK293 MPD ctr 2-2: second check of TRPC6 modulator effects in parental HEK293 cells | shares compounds with TRPC6 inh | membrane potential dye fluorescence; after compound, maximal acetylcholine stimulation | inhibition, % at 10 µM | 14% of 2,400 active | AID 488926;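 active = membrane potential signal drops by more than 5 SD from the mean control signal, in both duplicate plates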
TRPC4/MOR mod: TRPC4 modulation by TRPC6 hit compounds, confirmation, selectivity assay for TRPC6 modulator project, cell-based, HEK293 TRPC4/mu-opioid, membrane potential dye, mouse. membrane potential fluorescence. percent change from control (negative = decrease, positive = increase), % at 10 µM. AID 488927, 2010. 69% of 2,400 active. shares compounds with TRPC6 inh;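 active = membrane potential signal moved up or down beyond 5 SD of buffer control wells, in both duplicate plates, actives on both sides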
TRPC4 ctr inh 2: mouse TRPC4 off-target activity of TRPC6 modulators, second screen. 55% of 2,400 active. inhibition, % at 10 µM. AID 488928. shares compounds with TRPC6 inh. HEK293 TRPC4/mu-opioid, membrane potential dye fluorescence; stimulated with maximal-effect DAMGO;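 active = drop in membrane potential signal beyond 5 SD of the control wells in both duplicate plates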;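 also: TRPC4 counter screen for TRPC6 hits run under conditions tuned for TRPC6 not TRPC4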
TRPC6 block conf: mouse TRPC6 channel inhibitors, confirmation, HEK293 cells, membrane potential dye, duplicate; inhibition, % at 10 µM; 43% of 3,300 active; ACh-evoked depolarization; AID 488960, 2010; shares compounds with TRPC6 inh;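 active = fluorescence ratio falls more than 5 SD below the full-stimulation control mean, in both duplicate runs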;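 also: integrated fluorescence ratio of peak minus minimum over baseline after agonist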
TRPC6 act confirm: mouse TRPC6 channel activators, confirmation, HEK293 cells, membrane potential dye, duplicate | shares compounds with TRPC6 inh | 11% of 2,800 active | activation, % at 10 µM | AID 488961, 2010 | HEK293-TRPC6 membrane potential dye fluorescence, FDSS;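 active = ratio signal rise beyond 5 SD above unstimulated control wells' mean, seen in both duplicate runs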
Large screens that a line does not name were inactive (follow-up assays come after a bar, where shown). Sampled rows, rich in hits. Any-hit rate of the full collection: about 2.3%.

Cc1cc(/C=C2\SC(=S)NC2=O)c(C)n1-c1ccc(O)cc1	TRPC6 act 27 | HEK293 MPD ctr-2 450% | HEK293 MPD ctr 2-2 inactive | TRPC4/MOR mod 70% | TRPC4 ctr inh 2 inactive | TRPC6 block conf inactive | TRPC6 act confirm 126%
O=C(C1=C(O)C(=O)N(CCOCCO)C1c1cccc([N+](=O)[O-])c1)c1cccs1 (configuration not stated)	none
O=C(CSc1nnnn1C1CCCCC1)Nc1ccc2c(c1)OCO2	TRPC6 inh -8.7 | TRPC4 spec 2 inactive | TRPC4 spec inactive | HEK293 MPD ctr 2-1 inactive | HEK293 MPD ctr-1 inactive | TRPC6 block conf inactive | TRPC6 act confirm inactive
CS(=O)(=O)N(CC(=O)NCc1ccccc1Cl)C1CCCCC1	TRPC6 inh -6.54 | HEK293 MPD ctr-2 133.5% | HEK293 MPD ctr 2-2 inactive | TRPC4/MOR mod 22.5% | TRPC4 ctr inh 2 inactive | TRPC6 block conf inactive
Cc1ccc(C)c(NC(=O)C(NCC(C)(C)N2CCOCC2)c2ccccc2)c1 (configuration not stated)	TRPC6 inh -6.7 | TRPC4 spec 2 inactive | TRPC4 spec 5.2% | HEK293 MPD ctr 2-1 inactive | HEK293 MPD ctr-1 7.3% | TRPC6 block conf inactive
CN(C)CCCN(C(=O)COc1ccccc1)c1nc2c(F)cccc2s1	TRPC6 inh -5 | HEK293 MPD ctr-2 inactive | HEK293 MPD ctr 2-2 inactive | TRPC4/MOR mod -16.0% | TRPC4 ctr inh 2 84.5% | TRPC6 block conf 37.5% | TRPC6 act confirm inactive
CCCCCn1c(=NC(=O)c2ccco2)c(C(=O)OCC)cc2c(=O)n3ccccc3nc21	none
COc1ccc(CNC(=O)C(=O)NCC2OCCN2S(=O)(=O)c2ccccc2)cc1 (configuration not stated)	none
CC(=O)c1cccc(Nc2cc(C)nc3c(C)cc(C)cc23)c1	TRPC6 inh -5.8, TRPC4 block -6 | HEK293 MPD ctr-2 -102% | HEK293 MPD ctr 2-2 76% | TRPC4/MOR mod -22% | TRPC4 ctr inh 2 65% | TRPC6 block conf 56% | TRPC6 act confirm inactive
Cc1ccc(NC(=O)C(C)OC(=O)c2ccc(Cl)nc2)cc1S(=O)(=O)N1CCOCC1 (configuration not stated)	none (no result: FID counter)
COC(=O)c1ccc(CN2CCC(n3nccc3NC(=O)C3CC3)CC2)cc1	none
Cc1cccn2c(=O)c3cc(C(=O)NC4CCCC4)c(=N)n(C4CCCC4)c3nc12	TRPC6 inh -5.2 | HEK293 MPD ctr-2 -151% | HEK293 MPD ctr 2-2 inactive | TRPC4/MOR mod -54% | TRPC4 ctr inh 2 48% | TRPC6 block conf 49% | TRPC6 act confirm inactive
NCCCn1c(C(=O)c2ccc(Cl)cc2)c2ccc(C(F)(F)F)cc2[n+]1[O-]	TRPC6 inh -9.3 (no result: FID counter) | TRPC4 spec 2 56% | TRPC4 spec -11% | HEK293 MPD ctr 2-1 inactive | HEK293 MPD ctr-1 -180% | TRPC6 block conf 67% | TRPC6 act confirm inactive
N#C/C(=C\c1c[nH]c2ccccc12)C(N)=O	none
COc1ccc(OC)c(C(O)c2nc3ccccc3n2C(C)C)c1 (configuration not stated)	none
CC(C)C(O)(C#CCN1CCCCC1)c1ccccc1 (configuration not stated)	TRPC6 inh -6.6 | TRPC4 spec 2 inactive | TRPC4 spec 4.9% | HEK293 MPD ctr 2-1 -61% | HEK293 MPD ctr-1 7.8% | TRPC6 block conf 71%
CC1=CC2=NC(=O)/C(=C/c3coc4ccc(Cl)cc4c3=O)C(=N)N2O1	TRPC6 act 52 | HEK293 MPD ctr-2 active | HEK293 MPD ctr 2-2 active | TRPC4/MOR mod 287% | TRPC4 ctr inh 2 101% | TRPC6 act confirm 457%
CCOc1cccc2sc(N(CCCN(C)C)C(=O)c3ccc(S(=O)(=O)N4CCCCCC4)cc3)nc12	none
COc1ccc(NC(=O)CN(c2ccc(OC)cc2)S(=O)(=O)c2ccc(OC)c(OC)c2)cc1	none
O=C(NCCSc1ncc(-c2ccc(F)cc2)[nH]1)c1ccc2c(c1)OCO2	TRPC6 inh -5.8 (no result: FID counter) | HEK293 MPD ctr-2 inactive | HEK293 MPD ctr 2-2 inactive | TRPC4/MOR mod inactive | TRPC4 ctr inh 2 inactive | TRPC6 block conf inactive | TRPC6 act confirm inactive
CCCC1Oc2ccccc2C(=O)N(CC(=O)c2ccc3c(c2)OCCO3)C1=O (configuration not stated)	none
